Laboratory results: PubChem BioAssay
Active and inactive are the calls of the source.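 How the source made its calls, unless noted: active means NADPH fluorescence slope more negative than the mean of all samples by about 3 SD, 99.7% confidence; inactive means the rest.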

What was measured:
[1] = inhibitors of TNFa-induced NFkB p65 translocation, primary screen, imaging, HUVEC, MLSMR starter and 10KST1 sets (AID 438;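 active means inhibition above 20% together with a positive visual image hit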;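 further: compound added about 3h40 before a 20 min TNFalpha stimulation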;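 on inhibition: signal is the nuclear over cytoplasmic p65 intensity ratio per well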); settings: HUVEC TNFa-induced p65 nuclear translocation; cell count: measured here: nuclei count (cytotoxicity indicator), at 2.08 µM; inhibition: at 2 µM, stronger effect = higher value, 0% TNFa-plus-vehicle, 100% no-TNFa wells
[2] = reduction of polyQ htt aggregates in cells – imaging, exon1htt(103Q)mCFP cells, high-content imaging, primary screen (AID 483;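 active means visual image review flags a hit and inhibition of aggregation exceeds 20%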;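 further: compound exposure lasted 3 days before fixation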;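 on nuclei count: percent of the per-plate median nuclei count of sample wells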); settings: exon1htt(103Q)mCFP cell line, aggregate imaging, at 2 µM; inhibition of aggregation: stronger effect = higher value; nuclei count: measured here: cell count, toxicity
[3] = endothelial E-selectin expression blockers – imaging, HUVEC, immunofluorescence, MLSMR starter and 10KST1 sets, primary screen (AID 487;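 active means visually confirmed hit in the image check and inhibition above 20%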;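 on inhibition: signal is fraction of cell area covered by stained E-selectin grains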;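 on nuclei count: 100% = median nuclei count of all wells on the same plate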); settings: HUVEC TNFalpha-induced E-selectin immunofluorescence imaging, at 2 µM; inhibition: stronger effect = higher value; nuclei count: measured here: cell number, toxicity
[4] = target: Voltage-gated potassium channel subunit beta-2 (Rattus norvegicus) (UniProt P62483); assay: inhibitors of rat Kvbeta2 reductase activity – biochemical, NADPH fluorescence, primary screen (AID 622;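 active means fluorescence slope higher than the sample average by over 3 SD, cut at about -0.22 in these data, passing the limit was not always enough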;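 further: slope of raw intensity against log time taken from 70 to 1610 s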); settings: recombinant KvBeta, 4-cyanobenzaldehyde reduction, at 10 µM, stronger effect = higher value
[5] = target: Voltage-gated potassium channel subunit beta-2 (Rattus norvegicus) (UniProt P62483); assay: enhancers of rat Kvbeta2 NADPH turnover – biochemical, NADPH fluorescence, primary screen (AID 623); settings: Recombinant KvBeta, NADPH fluorescence decrease slope, 10 min; at 10 µM; stronger effect = lower value;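 further: fluorescence intensity change per second fitted from 20 to 320 s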
[6] = target: Muscarinic acetylcholine receptor M4 (Homo sapiens) (UniProt P08173); assay: M4-linked GIRK flux change, two-sided – cell-based, HEK293 M4/GIRK, thallium flux, BTC-AM, M4 allosteric agonist project, primary screen (AID 625;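 active means fluorescence slope after compound addition differing from the mean of all tested samples at 99.7% confidence, mostly higher but some lower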;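 further: thallium influx through GIRK channels coupled to M4 in HEK293 cells with BTC-AM dye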); settings: at 10 µM, actives lie on both sides
How it was run: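 System: HEK293 cells with M4 receptor and GIRK channels | Incubation: Cells overnight at 37 °C, BTC-AM loading 1 h, reads 2 min total | Technique: Kinetic BTC-AM fluorescence sampled at 1 Hz, 10 s pre-addition baseline | Measure: Post-addition slope, 15–24 s, of baseline-normalized fluorescence | Control set: Carbachol positive, DMSO negative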

[7] = blockers of RIG-like receptor reporter activation – cell-based, Sendai virus stimulus, luciferase, 10K MLSCN set, TLR/RLR signaling modifier project, primary screen (AID 602276;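 active means inhibition at or above 50% at 10 µM; inactive means inhibition below 50%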;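 further: firefly luciferase from ISG56 promoter only with Renilla not read in this screen; 0% = Sendai virus plus DMSO and 100% = medium plus DMSO without virus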); settings: HEK293 RL24 IRF3 luciferase reporter, at 10 µM, stronger effect = higher value
[8] = TLR3 IRF3 reporter activation blockers – cell-based, poly I:C stimulus, luciferase, 10K MLSCN set, primary screen (AID 602277;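 active means inhibition of the reporter signal at or above 50%; inactive means inhibition below 50%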); settings: HEK293-TLR3 RL24 IRF3 luciferase reporter, at 10 µM, stronger effect = higher value

Voltage-gated potassium channel subunit beta-2 (Rattus norvegicus), sequence (P62483 whole entry, looked up): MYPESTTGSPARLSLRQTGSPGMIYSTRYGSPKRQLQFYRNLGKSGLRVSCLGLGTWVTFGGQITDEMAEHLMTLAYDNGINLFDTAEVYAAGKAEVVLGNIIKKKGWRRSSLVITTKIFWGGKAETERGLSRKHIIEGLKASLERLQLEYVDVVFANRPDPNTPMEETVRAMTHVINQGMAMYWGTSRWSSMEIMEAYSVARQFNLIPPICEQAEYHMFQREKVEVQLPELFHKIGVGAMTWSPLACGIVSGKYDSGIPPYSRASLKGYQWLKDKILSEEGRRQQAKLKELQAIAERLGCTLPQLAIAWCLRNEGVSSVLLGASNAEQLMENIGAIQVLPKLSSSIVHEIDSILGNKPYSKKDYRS
Muscarinic acetylcholine receptor M4 (Homo sapiens), sequence (P08173 whole entry, looked up): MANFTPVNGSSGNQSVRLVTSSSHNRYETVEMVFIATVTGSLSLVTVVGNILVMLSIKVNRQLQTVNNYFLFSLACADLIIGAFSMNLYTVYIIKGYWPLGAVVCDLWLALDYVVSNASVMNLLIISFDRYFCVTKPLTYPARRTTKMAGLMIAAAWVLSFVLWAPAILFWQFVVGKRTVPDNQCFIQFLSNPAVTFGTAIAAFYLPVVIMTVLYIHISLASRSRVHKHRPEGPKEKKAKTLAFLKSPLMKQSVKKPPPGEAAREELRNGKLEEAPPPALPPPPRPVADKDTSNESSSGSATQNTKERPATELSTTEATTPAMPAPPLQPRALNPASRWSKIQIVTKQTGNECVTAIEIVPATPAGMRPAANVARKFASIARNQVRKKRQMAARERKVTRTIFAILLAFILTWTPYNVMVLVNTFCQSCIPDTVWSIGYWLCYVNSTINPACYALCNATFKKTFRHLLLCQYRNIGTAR

SMILES | cell count [1] | inhibition [1] | inhibition of aggregation [2] | nuclei count [2] | inhibition [3] | nuclei count [3] | fluorescence slope [4] | NADPH fluorescence slope [5] | fluorescence slope [6] | inhibition [7] | inhibition [8]
c1ccc2c3nnc4n(c-3nc2c1)CCCS4 | 472 | 4.1% (inactive) | 0.4% (inactive) | 101% | 17.9% (inactive) | 112% | -0.444 (inactive) | -2.5e-05 (inactive) | 0.00387 (inactive) | -12.6% (inactive) | -19.6% (inactive)
CCOc1cccc(Oc2ccc(C(F)(F)F)cn2)c1 | 664 | -8% (inactive) | -17.4% (inactive) | 120% | 8.4% (inactive) | 97.3% | -0.526 (inactive) | 1.7e-05 (inactive) | 0.00424 (inactive) | 5.91% (inactive) | 3.43% (inactive)
O=C(Cn1cccc1)N1CCN(C(c2ccccc2)c2ccccc2)CC1 | 337 | -8.9% (inactive) | -11.9% (inactive) | 110% | -52.8% (inactive) | 107% | -0.213 (inactive) | -1.1e-05 (inactive) | 0.00614 (inactive) | 13.3% (inactive) | 22% (inactive)
CCCn1c(N2CCN(CC(=O)Nc3ccc4c(c3)OCCO4)CC2)nc2ccccc21 | 411 | -11% (inactive) | 1.8% (inactive) | 103% | -98.9% (inactive) | 74.4% | -0.526 (inactive) | -0.000207 (inactive) | 0.00376 (inactive) | 4.25% (inactive) | 20.1% (inactive)
Cc1ccc(CNC(=O)C2CCCN(S(=O)(=O)c3cccnc3)C2)cc1 (stereo not drawn) | 313 | -3.9% (inactive) | -2.8% (inactive) | 89.2% | -250% (inactive) | 88.5% | -0.573 (inactive) | 2.7e-05 (inactive) | 0.00508 (inactive) | -3.78% (inactive) | -7.01% (inactive)
CC(=O)c1cc(-c2ccccc2)n(CC(=O)N2CCN(C3CCCC3)CC2)c1C | 407 | 8.8% (inactive) | 23.8% (inactive) | 81% | 25.1% (inactive) | 103% | -0.571 (inactive) | -7.1e-05 (inactive) | 0.00681 (inactive) | 13.3% (inactive) | 23.8% (inactive)
Cc1cc(C)c2oc(=O)cc(CN3CCOCC3)c2c1 | 647 | 2% (inactive) | 4.4% (inactive) | 87.2% | -10.1% (inactive) | 99.8% | -0.551 (inactive) | 2.5e-06 (inactive) | 0.00519 (inactive) | 15.5% (inactive) | 25.5% (inactive)
O=S(=O)(NCCc1ccccc1F)c1cccc(S(=O)(=O)N2CCOCC2)c1 | 434 | 5.7% (inactive) | 6.4% (inactive) | 105% | -14.8% (inactive) | 110% | -0.584 (inactive) | 1.5e-06 (inactive) | 0.00428 (inactive) | 9.49% (inactive) | 13% (inactive)
N#CC1=C(N)n2c(s/c(=C\c3ccco3)c2=O)=C(C#N)C1c1ccco1 (stereo not drawn) | 422 | -2.2% (inactive) | 8.3% (inactive) | 106% | -34.4% (inactive) | 116% | -0.565 (inactive) | -3.6e-05 (inactive) | 0.00353 (inactive) | 19.5% (inactive) | 38% (inactive)
CCOC(=O)c1nnn(-c2nonc2NC(C)=O)c1C | 323 | 6.5% (inactive) | -14.1% (inactive) | 98.9% | -39.1% (inactive) | 93.3% | -0.58 (inactive) | -1.6e-05 (inactive) | 0.00665 (inactive) | 17.3% (inactive) | 14% (inactive)
CCn1c(=N)n(CC(=O)C23CC4CC(CC(C4)C2)C3)c2ccccc21 | 721 | -26.7% (inactive) | -8.2% (inactive) | 93.6% | -45.9% (inactive) | 117% | -0.271 (inactive) | -1.5e-05 (inactive) | 0.00365 (inactive) | 1.98% (inactive) | 23.3% (inactive)
C=CCNC(=O)CSc1ccc(Cl)cc1 | 339 | 7.4% (inactive) | -7.8% (inactive) | 96% | -99.8% (inactive) | 101% | -0.448 (inactive) | -0.000358 (inactive) | 0.00478 (inactive) | 5.55% (inactive) | -3.36% (inactive)
COC(=O)c1ccc(-c2ccc(CNCC(O)c3ccccc3)o2)cc1 (stereo not drawn) | 400 | 3.2% (inactive) | -6% (inactive) | 111% | -27.1% (inactive) | 115% | -0.313 (inactive) | -1.1e-05 (inactive) | 0.00598 (inactive) | 13.2% (inactive) | 13.8% (inactive)
CCOc1ccc2cc(C#N)c(SCC(=O)N3CCOCC3)nc2c1 | 386 | 1% (inactive) | 11.7% (inactive) | 97.9% | -46.6% (inactive) | 90.7% | -0.487 (inactive) | -2.5e-05 (inactive) | 0.00448 (inactive) | -22.4% (inactive) | -67% (inactive)
CCOc1cc(C2C(C(=O)c3ccccc3)=C(C(=O)OC)Nc3nnnn32)ccc1O (stereo not drawn) | 351 | -7.9% (inactive) | 0% (inactive) | 110% | -69.2% (inactive) | 157% | -0.52 (inactive) | -3.5e-05 (inactive) | 0.00584 (inactive) | 0.723% (inactive) | 11.1% (inactive)
C=CCn1c(=O)/c(=C/c2ccc(O)cc2)s/c1=C(/C#N)c1nnc2n1CCCCC2 | 483 | -0.5% (inactive) | 11.1% (inactive) | 112% | -5.3% (inactive) | 116% | -0.332 (inactive) | -4.5e-05 (inactive) | 0.00728 (inactive) | 17.7% (inactive) | -30% (inactive)
CCC(=O)N1CCc2cc(OC)c(OC)cc2C1COc1ccc(C(=O)OC)cc1 (stereo not drawn) | 767 | -20.4% (inactive) | -5.1% (inactive) | 128% | 36.5% (inactive) | 108% | -0.543 (inactive) | -2e-05 (inactive) | 0.00388 (inactive) | 23.8% (inactive) | 6.29% (inactive)
O=c1oc2ccccc2c(N2CCCCC2)c1CN1CCCCC1 | 731 | -5.4% (inactive) | -7.2% (inactive) | 108% | 25.6% (inactive) | 104% | -0.549 (inactive) | -6.2e-05 (inactive) | 0.00538 (inactive) | -13.6% (inactive) | -1.22% (inactive)
CCCn1c(SCC(=O)Nc2cc(C)on2)nc2c1c(=O)n(C)c(=O)n2C | 400 | 6.8% (inactive) | 3.2% (inactive) | 95.2% | -36.6% (inactive) | 152% | -0.551 (inactive) | -2.8e-05 (inactive) | 0.00431 (inactive) | -5.89% (inactive) | 0.557% (inactive)
O=C(O)c1c[nH]c2ccc(S(=O)(=O)N3CCN(c4ccc(F)cc4)CC3)cc2c1=O | 423 | -1.1% (inactive) | 20.5% (inactive) | 87.5% | -183% (inactive) | 101% | -0.566 (inactive) | 2e-06 (inactive) | 0.00349 (inactive) | 1.85% (inactive) | 0.478% (inactive)
c1ccc(OCCOc2ncnc3sccc23)cc1 | 395 | -22% (inactive) | -0.7% (inactive) | 106% | -62.1% (inactive) | 125% | -0.583 (inactive) | -5e-05 (inactive) | 0.00602 (inactive) | -2.1% (inactive) | -65.8% (inactive)
O=C(CN1CCC(n2nnc3cc(F)ccc32)CC1)Nc1ccc2c(c1)CCC2 | 590 | -57.1% (inactive) | -14.1% (inactive) | 112% | -84.4% (inactive) | 108% | -0.364 (inactive) | -1.5e-05 (inactive) | 0.00687 (inactive) | 14.8% (inactive) | 1.94% (inactive)
CCc1ccc(NC(=O)c2cc(-c3ccco3)on2)cc1 | 382 | -5.1% (inactive) | 7.7% (inactive) | 99.2% | 6.4% (inactive) | 93.1% | -0.44 (inactive) | -4.3e-05 (inactive) | 0.00523 (inactive) | -42.1% (inactive) | -129% (inactive)
O=C(c1ccc(Cl)c(Cl)c1)N1CCOCC1 | 694 | -9.1% (inactive) | -0.3% (inactive) | 107% | 5.6% (inactive) | 105% | -0.568 (inactive) | -2.1e-05 (inactive) | 0.00532 (inactive) | 3.81% (inactive) | 3.54% (inactive)
CC1CN(CC(O)COc2ccc(C(C)C)cc2)CC(C)O1 (stereo not drawn) | 812 | -4.8% (inactive) | 7.5% (inactive) | 120% | -54.5% (inactive) | 140% | -0.534 (inactive) | -0.000138 (inactive) | 0.0054 (inactive) | -56.4% (inactive) | 98.7% (active)
CCC(C)NC(=O)C1CCCN(S(=O)(=O)c2ccc(-n3cnnn3)cc2)C1 (stereo not drawn) | 518 | -5.4% (inactive) | 13.6% (inactive) | 104% | -9.5% (inactive) | 108% | -0.279 (inactive) | 8.9e-07 (inactive) | 0.00556 (inactive) | -2.34% (inactive) | -2.75% (inactive)
Cn1c(=O)c(C(=S)NC(=O)C2CC2)c(N)n(Cc2ccccc2)c1=O | 381 | -8% (inactive) | 14.6% (inactive) | 111% | -77.3% (inactive) | 141% | -0.48 (inactive) | -3.3e-05 (inactive) | 0.00619 (inactive) | 10.8% (inactive) | 14.5% (inactive)
COc1ccc(Cc2nnc3n2N=C(c2cc4ccccc4o2)CS3)cc1OC | 378 | -16.3% (inactive) | 40.2% (active) | 43.3% | 38.3% (inactive) | 51.6% | -0.346 (inactive) | -7.6e-05 (inactive) | 0.00468 (inactive) | 11.3% (inactive) | 26% (inactive)
